# In paper PMC2834294 (Chemistry & biology, 2010):
# Assays:
# Type in all cases: cell-based
# TRPML2 = target: T1, TRPML2 (Homo sapiens, UniProt Q8IZK6); test: Fura-2 calcium imaging, HEK293 cells expressing TRPML2; settings: 10 µM
# T1 sequence (Q8IZK6 1-566): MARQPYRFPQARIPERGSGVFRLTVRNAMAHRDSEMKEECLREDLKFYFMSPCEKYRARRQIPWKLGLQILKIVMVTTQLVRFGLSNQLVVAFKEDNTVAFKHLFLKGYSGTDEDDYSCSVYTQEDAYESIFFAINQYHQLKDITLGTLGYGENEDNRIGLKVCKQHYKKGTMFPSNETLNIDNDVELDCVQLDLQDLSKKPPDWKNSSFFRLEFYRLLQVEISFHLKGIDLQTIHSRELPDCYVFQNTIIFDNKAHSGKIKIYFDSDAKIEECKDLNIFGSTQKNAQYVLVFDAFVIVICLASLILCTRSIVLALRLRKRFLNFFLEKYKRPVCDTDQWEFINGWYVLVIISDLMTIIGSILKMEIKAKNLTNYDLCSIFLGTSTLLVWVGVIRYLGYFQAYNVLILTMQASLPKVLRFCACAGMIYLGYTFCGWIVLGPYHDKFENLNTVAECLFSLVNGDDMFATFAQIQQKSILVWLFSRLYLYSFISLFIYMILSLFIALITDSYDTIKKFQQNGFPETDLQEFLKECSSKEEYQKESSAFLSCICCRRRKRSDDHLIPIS
# Outline: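 HEK293 cells were transiently transfected (Genejammer) with the human channel construct or YFP control and measured 24 h later. Cells on glass coverslips were loaded with 4 µM fura-2-AM in bath solution (mM: 138 NaCl, 6 KCl, 2 MgCl2, 2 CaCl2, 10 HEPES, 5.5 D-glucose; pH 7.4). Compounds were applied at 10 µM and the F340/F380 ratio recorded. Values are mean ± SEM, n≥3.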
# TRPML3 = target: T2, TRPML3 (Homo sapiens, UniProt Q8TDD5); test: Whole-cell patch-clamp with intracellular application
# T2 sequence (Q8TDD5 1-553): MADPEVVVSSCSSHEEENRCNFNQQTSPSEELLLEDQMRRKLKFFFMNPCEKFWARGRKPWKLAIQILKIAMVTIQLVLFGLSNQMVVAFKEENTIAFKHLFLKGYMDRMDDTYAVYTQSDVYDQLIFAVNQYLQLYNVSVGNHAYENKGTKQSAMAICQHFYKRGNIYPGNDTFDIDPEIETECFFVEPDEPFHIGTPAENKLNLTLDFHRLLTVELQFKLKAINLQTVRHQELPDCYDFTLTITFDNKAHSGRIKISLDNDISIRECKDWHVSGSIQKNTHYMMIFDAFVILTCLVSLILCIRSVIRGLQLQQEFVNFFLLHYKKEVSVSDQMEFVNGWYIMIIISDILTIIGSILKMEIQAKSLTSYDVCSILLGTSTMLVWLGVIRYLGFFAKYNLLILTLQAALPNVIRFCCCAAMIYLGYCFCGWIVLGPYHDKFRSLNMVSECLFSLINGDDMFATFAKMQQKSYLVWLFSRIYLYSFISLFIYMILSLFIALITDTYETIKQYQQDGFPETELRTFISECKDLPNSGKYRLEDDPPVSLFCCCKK
# [1] = target: T3, TRPML3 coexpressed with dynamin (Homo sapiens, UniProt Q8TDD5); test: Calcium imaging, HEK293 cells coexpressing wild type dynamin with TRPML3; settings: compared to control experiments
# T3 sequence (Q8TDD5 1-553): T2 sequence (Q8TDD5 1-553)
# Outline: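 HEK293 cells were transiently cotransfected (Genejammer) with wild-type dynamin and TRPML3 and imaged 24 h later. Cells on glass coverslips were loaded with 4 µM fura-2-AM in bath solution (mM: 138 NaCl, 6 KCl, 2 MgCl2, 2 CaCl2, 10 HEPES, 5.5 D-glucose; pH 7.4). Responses to activators were compared with control transfections.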
smiles,measurement,setting,value
"Cc1cc(C)c(C2=NOC3C4CCC(C4)C23)c(C)c1 (stereo not shown) [SN-2, 5-mesityl-3-oxa-4-azatricyclo[5.2.1.0∼2,6∼]dec-4-ene]",response in HEK293 cells expressing TRPML2,TRPML2,did not show any activity
same,cell membrane permeability,TRPML3; inferred from intracellular infusion experiment,not cell permeant
same,response to intracellular application (infusion),"TRPML3; whole-cell, −80 mV",did not elicit a response when infused into the cells
same,response when wild type dynamin coexpressed with TRPML3 in HEK293 cells,[1],reduction in response
